This passage reports inhibition, Activity and EC50 results from ChEMBL document CHEMBL3351774, “Inhibitory activities of propolis and its promising component, caffeic acid phenethyl ester, against amyloidogenesis of human transthyretin” (J Med Chem, 2014).

In assay [1] the test system is Transthyretin (Homo sapiens), P02766 [V50M]. Description: Inhibition of TTR V30M mutant (unknown origin) expressed in Escherichia coli assessed as inhibition of amyloid fibril formation at 20 uM by fluorescence assay. In a few lines: (§1)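 Acid-mediated aggregation of 10 μM Ni-NTA-purified V30M, read by thioflavin T fluorescence at 484 nm (excitation 440 nm). Compounds were tested at 2.5−80 μM with at least four concentrations. EC50 came from a four-parameter logistic least-squares fit. Standard deviations and p values were taken from triplicate experiments.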

Assay [2] has the same test system. Description: Competitive binding to TTR V30M mutant (unknown origin) expressed in Escherichia coli at 1 to 80 uM by fluorescence assay. Put shortly:
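Thioflavin T competition check: preformed V30M fibrils (10 μM V30M with 66.8 μM thioflavin T, 37 °C, 72 h) were mixed with compounds at 0−80 μM final, with 20 μM thioflavin T and 200 mM Tris-HCl pH 8.0 final. Emission 460−700 nm was recorded with excitation at 440 nm.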

Assay [3] has as its target Transthyretin (Homo sapiens, UniProt P02766, V50M). The assay is described as follows: (§2) Inhibition of TTR V30M mutant (unknown origin) expressed in Escherichia coli assessed as inhibition of amyloid fibril formation by fluorescence assay. In a few lines: (§3)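 Compounds were tested at 2.5−80 μM with at least four concentrations. EC50 came from a four-parameter logistic least-squares fit. Standard deviations and p values were taken from triplicate experiments.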

Assay [4] concerns Transthyretin (Homo sapiens), P02766 [V50M]. Description: Inhibition of TTR V30M mutant (unknown origin) expressed in Escherichia coli assessed as inhibition of amyloid fibril formation at 40 uM by fluorescence assay. Put shortly:
as §1

The test system is the same in assay [5]. The assay is described as follows: Inhibition of TTR V30M mutant (unknown origin) expressed in Escherichia coli assessed as inhibition of amyloid fibril formation at 10 uM by fluorescence assay. In a few lines:
as §1

Assay [6] shares this test system. Description: Inhibition of TTR V30M mutant (unknown origin) expressed in Escherichia coli assessed as inhibition of amyloid fibril formation at 80 uM by fluorescence assay. In a few lines: as §1
For assay [7] the test system is unchanged. The assay is described as follows: Inhibition of TTR V30M mutant (unknown origin) expressed in Escherichia coli assessed as inhibition of amyloid fibril formation at 5 uM by fluorescence assay. Put shortly:
as §1

Assay [8] shares this test system. The assay is described as §2. In a few lines: as §3
Assay [9] addresses Transthyretin (Homo sapiens, UniProt P02766, L75P). The assay is described as follows: Inhibition of TTR L55P mutant (unknown origin) expressed in Escherichia coli assessed as inhibition of amyloid fibril formation by fluorescence assay.
For assay [10], the system named is Transthyretin (Homo sapiens), P02766 [V50M]. The assay is described as follows: Displacement of ANS from TTR V30M mutant (unknown origin) expressed in Escherichia coli at 1 to 50 uM after 5 mins by fluorescence assay. Put shortly:
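ANS displacement on 2 μM Ni-NTA-purified V30M in 50 mM Tris-HCl pH 7.4, 150 mM NaCl at 298 K. ANS and compound were added in sequence, stirred and equilibrated 5 min. Dilution stayed below 0.4%. Emission 400−540 nm was read with excitation at 280 nm.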

Assay [11] addresses Transthyretin (Homo sapiens, UniProt P02766, I104T). Description: Inhibition of TTR I84T mutant (unknown origin) expressed in Escherichia coli assessed as inhibition of amyloid fibril formation by fluorescence assay.
For assay [12], the system named is Transthyretin (Homo sapiens), P02766 [V50M]. Description: Inhibition of acid-mediated dissociation of TTR V30M mutant (unknown origin) expressed in Escherichia coli after 30 mins by SDS-PAGE. Put shortly: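 V30M in 20 mM Tris-Cl pH 8.0, 150 mM NaCl was preincubated with compound (ethanol stock) for 30 min at room temperature. Four volumes of 0.1 M sodium acetate pH 4.5 were then added, and the sample was held at 310 K for 8 days (7.3 μM protein; compound 7.3 or 36.5 μM final). Glutaraldehyde cross-linking ran 5 min and was stopped with borohydride. Bands were resolved by 15% SDS-PAGE and silver-stained.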

Activity calls are given as the source filed them. No cut-off for these calls is given here.

For the molecule `COc1cc(CNC(=O)CCCC/C=C/C(C)C)ccc1O`, the inhibition (in general, the drop in the measured response relative to a control, in per cent) in assay [1] is below 20%.
Regarding `CC(C)=CCOC(=O)/C=C/c1ccc(O)c(O)c1` [PRENYL CAFFEATE], the inhibition in assay [1] is below 20%. For the same molecule, in assay [2], the result was inactive. Besides, the concentration giving a half-maximal response (EC50) (commonly the concentration at which the effect is half-maximal) at Transthyretin [3] (read-out: EC50) was 21 µM.
Take `O=C(O)/C=C/c1ccc(O)c(O)c1` [CAFFEIC ACID]: the outcome in [2] was inactive. For the same molecule, the concentration for a half-maximal effect (EC50) on Transthyretin [3] (read-out: EC50) amounted to 97 µM.
As to `OC[C@H](Cc1cccc(O)c1)[C@H](CO)Cc1cccc(O)c1`, the inhibition in [1] was below 20%.
Consider `CCCCCCCCOC(=O)/C=C/c1ccc(O)c(O)c1`, for which the inhibition in [1] was 47%; in assay [4], 49%; in [5] it was 44%; in [6], 53%; in assay [7], 27%.
As for `COc1ccc(/C=C/C(=O)OCCc2ccccc2)cc1OC`, the result in assay [2] was inactive. Further, the half-maximal effective concentration (EC50) on Transthyretin [3] (read-out: EC50) stood at 58 µM.
Consider `COc1ccc(CC(C)C(C)Cc2ccc(OC)c(OC)c2)cc1OC` (stereo not drawn), for which, in assay [1], the inhibition was below 20%. The 50% effective concentration (EC50) entry at Transthyretin [3] is recorded as “Not Active”.
Take `O=C(/C=C/c1ccccc1)OCCc1ccccc1`: in assay [8], the inhibition entry is “inactive”.
As to `O=C(/C=C/c1ccc(O)c(O)c1)OCc1ccccc1` [BENZYL CAFFEATE], the result in assay [2] was Active. Besides, on Transthyretin [3] (read-out: EC50), the concentration for a half-maximal effect (EC50) turned out to be 16 µM.
On to `CC(Cc1ccc(O)c(O)c1)C(C)Cc1ccc(O)c(O)c1` (stereo not drawn) [NORDIHYDROGUAIARETIC ACID], for which the inhibition in assay [1] is below 20%. Besides, the half-maximal effective concentration (EC50) was determined as 12.6 µM at Transthyretin [9], 8.5 µM on Transthyretin [11] and 7.3 µM on Transthyretin [3] (read-out: EC50). Moreover, the result in assay [10] was Active. Further, the outcome in assay [2] was inactive.
As for `O=C(/C=C/c1ccc(O)c(O)c1)O[C@@H]1C[C@](O)(C(=O)O)C[C@@H](O)[C@H]1O`, the inhibition result in assay [8] was “inactive”.
As to `COc1cc(/C=C/C(=O)OCCc2ccccc2)ccc1O`, the results for the inhibition in assay [1] and in [12] were below 20% and “Dose-dependent effect”, respectively. The outcome in [10] was Active. Also, the outcome in [2] was inactive. In addition, the EC50 at Transthyretin [3] (read-out: EC50) was found to be 7.9 µM.
Regarding `c1cc2c(cc1[C@H]1OC[C@H]3[C@@H]1CO[C@@H]3c1ccc3c(c1)OCO3)OCO2`, in [1], the inhibition was below 20%.
Consider `COC(=O)/C=C/c1ccc(O)c(O)c1` [METHYLCAFFEATE], for which, in assay [2], the outcome was inactive. For the same molecule, on Transthyretin [3] (read-out: EC50), the concentration for a half-maximal effect (EC50) came to 67 µM.
With `O=C(/C=C/c1ccc(O)c(O)c1)OCCc1ccccc1` [CAFFEIC ACID PHENETHYL ESTER], in [1], the inhibition is below 20%. The result in [10] was Active. The result in assay [2] was inactive. The concentration for a half-maximal effect (EC50) at Transthyretin [3] (read-out: EC50) came out at 8.6 µM.
Regarding `COc1ccc(/C=C/C(=O)OCCc2ccccc2)cc1O`, in assay [2], the outcome was inactive. Further, the concentration for a half-maximal effect (EC50) on Transthyretin [3] (read-out: EC50) turned out to be 11 µM.
Turning to `COc1cc(CC(C)C(C)Cc2ccc(O)c(OC)c2)ccc1O` (stereo not drawn) [DIHYDROGUAIARETIC ACID], the inhibition in [1] is below 20%. The outcome in [10] was Active. Further, the result in assay [2] was inactive. Besides, the EC50 at Transthyretin [3] (read-out: EC50) worked out at 6.3 µM.
As to `COc1cc(C[C@H]2COC(=O)[C@@H]2Cc2ccc(O)c(OC)c2)ccc1O`, the inhibition in [1] was below 12%.
On to `CCOC(=O)/C=C/c1ccc(O)c(O)c1` [ETHYL CAFFEATE], for which the inhibition in assay [1] is below 20%. In assay [10], the result was Active. For the same molecule, the outcome in [2] was inactive. The EC50 on Transthyretin [3] (read-out: EC50) was 23 µM.
Regarding `O=C(O)c1cc(-c2ccc(F)cc2F)ccc1O`, the inhibition in [1] is below 20%.
`O=C1OC[C@H](Cc2cccc(O)c2)[C@H]1Cc1cccc(O)c1`: the inhibition in assay [1] was below 20%.
Regarding `O=C(/C=C/c1ccc(O)c(O)c1)O[C@H](Cc1ccc(O)c(O)c1)C(=O)O` [ROSMARINIC ACID], in assay [2], the result was inactive. Further, the EC50 at Transthyretin [3] (read-out: EC50) came to 8.6 µM.
